ERp5 inh = inhibitors of ERp5-driven insulin aggregation, primary screen, biochemical, turbidity, absorbance 650 nm, single point | 350,000 tested, 0.05% active | 90 min | Protein disulfide-isomerase A6 (Homo sapiens), Q15084 | inhibition, % at 9.99 µM | AID 651711, 2012;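 active = mean replicate inhibition above about 25%, with every replicate also reaching it, limit read from the data, passing the limit was not always enough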
FGF22 binding = binders of human FGF22 protein, primary screen, FGF22 synaptogenesis inhibitor project, biophysical, thermal shift, single point | Fibroblast growth factor 22 (Homo sapiens), Q9HCT0 | activity (Tm shift, normalised), % at 9.99 µM | recombinant FGF22 thermal shift, SYPRO orange fluorescence; percent of sucrose octasulfate shift, DMSO zero | 340,000 tested, 1.5% active;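 active = mean Tm shift, scaled 0 neutral to 100 positive control, at about 1.3% or above, every replicate too, limit read from the data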
PDI inh = inhibitors of human PDI, primary screen, biochemical, turbidity, single point, plate reader; Protein disulfide-isomerase (Homo sapiens), P07237; PDI insulin aggregation turbidity, A650, 90 min; inhibition, % at 10 µM; 350,000 tested, 0.052% active; AID 588391, 2011;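 active = mean inhibition across replicates of 30% or more, whatever share of single replicates reach that level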
Target sequence (P07237 whole entry, looked up): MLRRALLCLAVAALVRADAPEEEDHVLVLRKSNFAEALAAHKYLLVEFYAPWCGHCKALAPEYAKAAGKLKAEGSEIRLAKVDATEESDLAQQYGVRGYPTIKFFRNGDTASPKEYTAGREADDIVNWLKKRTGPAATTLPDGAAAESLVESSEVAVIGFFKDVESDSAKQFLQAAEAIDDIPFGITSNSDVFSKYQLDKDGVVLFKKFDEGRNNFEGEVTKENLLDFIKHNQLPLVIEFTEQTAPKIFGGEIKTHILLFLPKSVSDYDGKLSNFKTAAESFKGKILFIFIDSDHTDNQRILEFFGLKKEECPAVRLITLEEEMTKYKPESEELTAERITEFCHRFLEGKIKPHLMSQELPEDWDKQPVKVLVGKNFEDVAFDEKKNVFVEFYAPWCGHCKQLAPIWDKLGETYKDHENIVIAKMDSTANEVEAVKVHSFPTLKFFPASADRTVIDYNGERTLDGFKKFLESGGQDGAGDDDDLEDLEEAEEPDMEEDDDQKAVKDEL
FN deposition inh = inhibitors of fibronectin matrix deposition, primary screen, AH1F cells, Alexa488-fibronectin fluorescence, plate reader; AH1F fibroblasts, overnight; inhibition, % at 12.6 µM; 350,000 tested, 0.086% active;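 active = mean inhibition across replicates of 30% or more, regardless of how many single replicates reach that level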;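 also: positive control wells lacked labelled fibronectin entirely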
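Measured by – fluorescence 485/525 nm · System – AH1F fibroblast monolayer, labelled fibronectin deposition · Amount – 10000 cells per well · Buffer or medium – serum-reduced DMEM (2% serum) · Doses – single dose, pinned · Also added – fluorescent fibronectin at 24 nM final · Schedule – 1 h cell attachment, overnight exposure to compound and label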
AF4-AF9 inh = inhibitors of AF4 peptide binding to AF9, primary screen, biochemical, AlphaScreen, biotin-AF4 peptide, FLAG-AF9, single point | 350,000 tested, 0.47% active | inhibition, % at 10 µM | Protein AF-9 (Homo sapiens), P42568;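 active = every replicate reaching a set inhibition limit, whatever the replicate mean, cut at about 25% in these data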;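 also: 0% = plate neutral control median and 100% = total signal loss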
ARNT-TACC3 inh = disruptors of ARNT/TACC3 protein interaction, primary screen, biochemical, AlphaScreen, single concentration | AlphaScreen His-ARNT PAS-B/GST-TACC3 binding, luminescence; TACC3 fragment carries E629A point mutation | inhibition, % at 9.99 µM | AID 623870, 2012 | 390,000 tested, 0.66% active | Transforming acidic coiled-coil-containing protein 3 (Homo sapiens), Q9Y6A5;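 active = mean inhibition of replicates at least 50% and at least half of replicates each reaching 50%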;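 also: 0% = complete ARNT plus TACC3 wells and 100% = ARNT alone without TACC3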
* = called active by the depositor; nt = no result given. A selection: hits, their analogues and other compounds. The true share with any hit is near 2.1%.

SMILES | ERp5 inh | FGF22 binding | PDI inh | FN deposition inh | AF4-AF9 inh | ARNT-TACC3 inh
CO[C@@H]1CN(C)C(=O)c2ccc(NS(=O)(=O)CC(F)(F)F)cc2OC[C@@H](C)N(C)C[C@@H]1C | 8 | 0 | nt | 7 | -1 | -4
Cc1noc(C)c1S(=O)(=O)Nc1ccc2c(c1)C(=O)N([C@H](C)CO)C[C@H](C)[C@@H](CN(C)Cc1ccc(C(F)(F)F)cc1)OCCCC[C@H](C)O2 | -3 | 0 | nt | nt | 2 | -1
COc1ccc(OC)c(NC(=O)CSc2nn3c(=O)c(C)nnc3s2)c1 | -1 | 0 | 8 | 5 | -2 | 69*
C#CCOc1ccccc1CNc1ccccc1 | -1 | 43* | 8 | 0 | -1 | 3
O=C(N/N=C/C=C/c1ccccc1)c1cccs1 | -5 | 43* | 9 | -14 | 1 | 3
CC(NC(=O)COC(=O)/C=C/c1ccc(Cl)cc1)c1ccccc1 (centres undefined) | 3 | 44* | -4 | -18 | -1 | -3
O=C(C[C@H]1CC[C@H]2[C@@H](COC[C@@H](O)CN2C(=O)c2ccncc2)O1)NCc1cccc(F)c1 | 0 | 0 | nt | 3 | -19 | -8
O=C(C[C@@H]1C[C@H]2c3cc(NC(=O)Nc4ccc(C(F)(F)F)cc4)ccc3O[C@H]2[C@H](CO)O1)NCc1ccc(Cl)cc1 | -7 | 0 | nt | nt | 4 | 1
CCOCC(=O)Nc1cc(C(=O)NCCc2ccccc2)ccc1Cl | 1 | 11* | -2 | -6 | -1 | -7
COc1ccccc1-c1cn(CC[C@H]2CC[C@@H](NC(=O)NC(C)C)[C@@H](CO)O2)nn1 | -2 | 0 | nt | -6 | -3 | -11
CCCCn1c(O)c(N=NC(=O)c2ccncc2)c2cc(Br)ccc21 | -1 | 44* | 4 | 4 | 3 | -3
COc1ccc(OC)c(NC2=C(Cl)C(=O)N(Cc3ccccc3)C2=O)c1 | -4 | 0 | 0 | -1 | 27* | 14
COc1ccc(N2CS(=O)CC2=O)cc1 (centres undefined) | 3 | 43* | -9 | 9 | 1 | 4
COc1ccc(S(=O)(=O)N(C)C[C@H]2OCCCC[C@H](C)Oc3ccc(NS(=O)(=O)c4ccc(Cl)cc4)cc3C(=O)N([C@H](C)CO)C[C@H]2C)cc1 | 2 | -1 | nt | -7 | -2 | nt
Cn1c(=O)n(Cc2ccc(Cl)cc2)c(=O)c2c1nc1n2CCN1Cc1ccco1 | nt | nt | 4 | nt | nt | 1
CCOc1cc(C=O)ccc1OCc1cc(=O)n2cc(C)ccc2n1 | 1 | 0 | -4 | 7 | -2 | -1
Cc1cc(OCC(=O)NCCc2ccc(Cl)cc2)c2c(C)cc(=O)oc2c1 | -2 | 43* | -10 | 6 | 1 | 21
COc1ccc2c3c([nH]c2c1)[C@H](CO)N(C(=O)c1ccc(F)cc1)CC31CCN(C(=O)Nc2ccc(F)cc2)CC1 | 1 | 0 | nt | nt | 0 | nt
COc1cc(/C=N/Nc2nc(=O)[nH]nc2C)cc([N+](=O)[O-])c1O | -2 | 0 | 6 | -4 | 3 | 76*
CCC(=O)Nc1nnc(-c2ccc(Cl)s2)o1 | 1 | 0 | 1 | -7 | -1 | 11
Cc1ccsc1/C=N\NC(=O)CC(=O)NCc1ccccc1 | -74 | 43* | 3 | 13 | -9 | -1
CC(N=Cc1cc([N+](=O)[O-])ccc1O)c1ccccc1 (centres undefined) | 0 | 44* | -18 | -4 | -13 | nt
COc1ccc2nc(/N=C\N(C)C)sc2c1 | nt | nt | 3 | -12 | nt | -6
CCC(=O)/C=C1/Sc2ccc(OC)cc2N1CC | -6 | 0 | -1 | nt | 8 | 3
CCOC(=O)c1ccc(NC(=O)CSc2nc3sc(C(=O)O)c(C)c3c(=O)[nH]2)cc1 | 0 | 43* | 3 | -5 | -2 | -4
COc1ccc(C(CC(=O)Nc2ccc(C)cn2)N2Cc3ccccc3C2=O)cc1 (centres undefined) | 5 | -1 | -7 | -3 | 2 | 35*
COc1ccc(S(=O)(=O)/N=C2/NC(=O)/C(=C\c3cc(OC)c(OC)cc3[N+](=O)[O-])S2)cc1 | nt | nt | 5 | 4 | nt | 9

Bioassay records deposited in PubChem BioAssay by Broad Institute.
